SKN-1 block = suppressors of acrylamide-induced Pgst-4::GFP reporter in worms, primary screen, SKN-1 inhibitor project, whole organism, uHTS, GFP/RFP fluorescence ratio, strain VP596; AID 624304, 2012; inhibition, % at 21.8 µM; actives 0.49% (n = 360,000); C. elegans VP596 Pgst-4::GFP/RFP ratio, 24 h;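 active = interference check ratio from 0.5 to 1.5 plus GFP to RFP signal ratio inhibition reaching or exceeding a fixed threshold, cut at about 30% in these data, passing the limit was not always enough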
PABP FP inh = PABP poly(A) RNA binding inhibitors, primary screen, biochemical, fluorescence polarization, uHTS; actives 1% (n = 290,000); calls only at 35 µM; Polyadenylate-binding protein 1 (Homo sapiens), P11940; AID 2014, 2009;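 note: calls also rest on retests at 20 µM and on dose response follow-up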
Target sequence (P11940 whole entry, looked up): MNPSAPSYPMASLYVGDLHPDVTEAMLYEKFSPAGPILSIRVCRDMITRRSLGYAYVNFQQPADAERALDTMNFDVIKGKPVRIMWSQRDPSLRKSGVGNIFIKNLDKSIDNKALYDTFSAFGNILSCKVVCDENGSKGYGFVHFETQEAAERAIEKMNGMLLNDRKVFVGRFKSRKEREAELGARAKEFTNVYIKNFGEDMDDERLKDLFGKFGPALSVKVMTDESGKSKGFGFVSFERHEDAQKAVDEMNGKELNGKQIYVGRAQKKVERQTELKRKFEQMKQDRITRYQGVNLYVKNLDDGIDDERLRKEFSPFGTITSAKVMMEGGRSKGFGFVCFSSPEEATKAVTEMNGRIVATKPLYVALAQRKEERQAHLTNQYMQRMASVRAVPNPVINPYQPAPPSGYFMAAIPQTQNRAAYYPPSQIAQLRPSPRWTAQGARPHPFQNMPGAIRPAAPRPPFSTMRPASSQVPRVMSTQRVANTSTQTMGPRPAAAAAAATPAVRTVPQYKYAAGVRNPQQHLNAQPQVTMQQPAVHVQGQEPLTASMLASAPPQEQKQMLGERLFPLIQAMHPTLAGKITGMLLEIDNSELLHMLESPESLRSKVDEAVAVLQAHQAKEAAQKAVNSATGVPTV
MT1-MMP act inh = blockers of MT1-MMP proenzyme processing, primary screen, HT1080 RFP-PRO-GFP cells, GFP/RFP fluorescence. actives 0.061% (n = 360,000). Matrix metalloproteinase-14 (Homo sapiens), P50281. GFP/RFP ratio fluorescence, overnight; percent of plate control window, DMSO zero. GFP/RFP ratio change, % at 20 µM;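 active = GFP/RFP ratio change of at least 30% with cell ATP level not reduced by more than half and red fluorescence within 50% of control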
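Material: RFP-PRO-GFP reporter HT1080 cells. Dosing: single-point 20 µM compound, 1% DMSO. Controls: DMSO and RFP-L50D-GFP cell wells. Timing: cells overnight before dosing, compound overnight, 37 °C, 5% CO2. Measure: GFP/RFP fluorescence ratio.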
eIF4H FP inh = human eIF4H binding inhibitors, primary screen, translation initiation inhibitor project, biochemical, uHTS, fluorescence polarization; eIF4H fluorescence polarization binding assay; inhibition, % at 35 µM; actives 0.94% (n = 290,000);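 note: calls also rest on retests at 20 µM and on dose response follow-up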
MLLE-PAM2 inh = inhibitors of PABP1 MLLE–PAM2 peptide binding, primary screen, biochemical, fluorescence polarization, FITC-PAM2, GST-MLLE | inhibition, % at 20 µM | actives 0.36% (n = 360,000); in the data active = inhibition above about 35%, passing the limit was not always enough;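 note: plate controls were DMSO wells with GST-MLLE for no effect and wells lacking GST-MLLE protein for full effect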
* = called active by the depositor; i = inactive; u = inconclusive; x = no result given; + = active, no number. This is a sample that favours compounds with a hit; in the whole collection about 1.8% have one here. Unless noted, the rule behind the calls is not given here.

SMILES | SKN-1 block | PABP FP inh | MT1-MMP act inh | eIF4H FP inh | MLLE-PAM2 inh
Cc1cccc(C)c1OCC(O)CN(Cc1ccccc1O)C1CCCCC1 (stereo unspecified) | 37.4* | i | -20.2 | 5.7 | -5.5
CCN1/C(=C(\O)c2ccccc2)C(=O)c2ccccc2S1(=O)=O | 44.1* | i | -8.8 | 2.6 | -1.0
COc1ccc(CC(=O)N/N=C/c2ccc(-c3cccc(C(=O)O)c3)o2)cc1OC | -0.2 | + | -5.2 | 81.4* | 13.4
O=c1[nH]c(/C=C\c2ccc(O)c(O)c2)nc(O)c1[N+](=O)[O-] | 6.8 | + | 7.0 | 50.1* | 7.6
CC1=C(C(=O)N(C)C)CC(CC(=O)NC(c2ccccc2)c2ccccc2)C(=O)N1Cc1ccc(F)cc1 (stereo unspecified) | -14.5 | x | 0.1 | x | 5.8
COC(=O)COc1ccc(NC(=O)Cn2nc(-c3ccccc3)c3ccccc3c2=O)cc1 | -1.9 | i | 1.7 | -2.1 | -6.8
O=C(NCCCN1CCCCC1)C1CCN(c2ncnc3c2nc2n3CCCCC2)CC1 | 9.5 | i | 5.6 | -2.5 | 11.5
Cc1nn(-c2ccccn2)c2c1C(=O)CC(C)(C)C2N=[N+]=[N-] (stereo unspecified) | 17.2 | x | -7.4 | x | -3.0
COc1c(F)c(F)c(C(=O)Nc2ccc(-c3nc4ccccc4[nH]3)cc2)c(F)c1F | -3.2 | i | 1.4 | -2.5 | 8.4
C(=C1c2ccccc2-c2ccccc21)c1ccncc1 | 40.1* | x | 0.8 | x | -1.1
CC1CN(S(=O)(=O)c2cccc(C(=O)OCC(=O)Nc3ccc4c(c3)OCO4)c2)CC(C)O1 (stereo unspecified) | 43.8* | i | -7.4 | 6.5 | -33.9
CC(C(=O)Nc1ccc(S(=O)(=O)N2CCCC2)cc1)N1CCCC(C(N)=O)C1 (stereo unspecified) | 17.7 | x | -3.0 | x | 3.2
COC(=O)[C@]12CCCCC=C1N(Cc1ccco1)C(=O)[C@H](CC(=O)NCc1cccs1)C2 | 11.9 | x | 1.8 | x | x
O=C(CSc1n[nH]c(=O)[nH]c1=O)N/N=C/c1ccccc1O | -0.4 | i | 4.2 | 6.9 | 0.6
COCCn1c(C)cc(C(=O)COC(=O)c2cccc(O)c2)c1C | 1.7 | i | -0.7 | 4.3 | -4.6
COc1cccc(-c2nc3ccc([N+](=O)[O-])cc3o2)c1 | 0.3 | i | -5.5 | 0.7 | 10.8
CCOC(=O)c1c(-c2ccc(C)o2)csc1NC(=O)CN1CCCCC1 | 15.2 | i | -7.2 | -11.4 | 2.2
Nc1ncnc2c1ncn2[C@@H]1O[C@H](COP(=O)(O)O)[C@@H](O)[C@H]1O | 7.0 | i | 2.7 | -0.5 | -0.9
CCOC(=O)C1(C)CCCCCN1C(=O)/C=C/c1ccccc1 (stereo unspecified) | 22.2 | x | -1.9 | x | -2.3
C=CCN1C=C2C(=O)C(C)(OC(=O)CC)C(=O)C=C2C=C1CCCC (stereo unspecified) | 14.5 | + | -1.6 | 82.6 | 22.8
Cc1ccc(C)c(C(O)c2ncc(-c3ccc(C(F)(F)F)cc3)[nH]2)c1 (stereo unspecified) | 14.4 | x | 5.8 | x | 0.8
CCOC(=O)c1ccccc1NC(=O)Cc1ccccc1OC | 50.3* | i | -4.5 | -9.5 | 2.6
CC(C)c1ccc(NC(=O)NCc2cccnc2)cc1 | 38.9* | i | 3.0 | -8.7 | 7.2
COc1ccc(-c2cc(C(=O)Nc3c(C)nn(Cc4ccccc4)c3C)no2)cc1 | 36.2* | i | 9.8 | -13.8 | -1.2
CCN(CC)c1ccc(C(=O)NNC(=O)C2CCN(c3ncnc4sc(C)c(C)c34)CC2)cc1 | -5.3 | x | 1.9 | x | -6.2
SMILES | SKN-1 block | PABP FP inh | MT1-MMP act inh | eIF4H FP inh | MLLE-PAM2 inh
O=C(Nc1ccc(N2CCOCC2)c(S(=O)(=O)Nc2ccc(Cl)cc2)c1)c1cnccn1 | 3.9 | i | 1.1 | -4.4 | 40.4*
CCCCN1C(=O)/C(=C2/Sc3ccc(OC)cc3N2CC)SC1=S | 24.6 | i | -108.6 | -3.7 | -5.4
CC(C)c1ccc(S(=O)(=O)N2CCN(C(=O)C3CCN(C(=O)c4ccc(F)cc4)CC3)CC2)cc1 | -5.1 | i | -1.1 | -6.6 | -11.1
CCCNC(=O)c1ccc2c(=O)n(Cc3ccco3)c(=S)[nH]c2c1 | 2.8 | + | 0.5 | 91.4* | -62.4
Cc1ccc(Cn2c(C(C)Nc3nc(-c4ccc(C)cc4)cs3)nc3cc(Cl)c(Cl)cc32)cc1 (stereo unspecified) | 13.3 | i | -1.6 | 85.0* | 2.0
Cc1cccc(S(=O)(=O)C(C#N)c2nc3ccccc3nc2N2CCCC2)c1 (stereo unspecified) | 9.1 | + | -22.1 | 122.4* | -11.9
Cc1ccc(S(=O)(=O)N2CCN(CC(=O)Nc3ccnn3C3CCCC3)CC2)cc1 | -7.1 | x | 2.9 | x | 11.6

Screens from PubChem BioAssay.
